Screening results from PubChem BioAssay.
Sampled rows, rich in hits. Any-hit rate of the full collection: about 4.5%.
TAAR1 ag = human TAAR1 agonists, primary screen, Fluo-8 calcium fluorescence, CHO RD-HGA16 cells; Trace amine-associated receptor 1 (Homo sapiens), Q96RJ0; vehicle wells 0%, saturating PEA agonist 100%; activation, % at 3 µM; hit rate 0.99% among 360,000; AID 624467, 2012;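 active means activation above the mean activation of all test compounds in the run plus 3 SD, cut at about 38% in these data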
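Assay system: CHO-derived RD-HGA16 cells with stable Gα16 and human TAAR1; timing: 17-24 h seeding, 75 min 37 °C dye, 30 min RT; read-out: % activation from peak over basal fluorescence ratio, DMSO-to-PEA scaled; measured by: kinetic Fluo-8 calcium fluorescence; benchmarks: low control DMSO, high control PEA (EC100); doses: 3 µM single concentration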
OX1R antag-1 = OX1R (HCRTR1) antagonists, primary screen, fluorescence, CHO/OX1R cells, Fluo-8 calcium, orexin A. Fluo-8 calcium fluorescence. inhibition, % at 5 µM. Orexin/Hypocretin receptor type 1 (Homo sapiens), O43613. AID 434989, 2010. hit rate 0.43% among 330,000;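 active means inhibition above its plate's threshold, mean inhibition of all tested compounds on the plate plus 3 SD, cut at about 37% in these data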
Target sequence (O43613 whole entry, looked up): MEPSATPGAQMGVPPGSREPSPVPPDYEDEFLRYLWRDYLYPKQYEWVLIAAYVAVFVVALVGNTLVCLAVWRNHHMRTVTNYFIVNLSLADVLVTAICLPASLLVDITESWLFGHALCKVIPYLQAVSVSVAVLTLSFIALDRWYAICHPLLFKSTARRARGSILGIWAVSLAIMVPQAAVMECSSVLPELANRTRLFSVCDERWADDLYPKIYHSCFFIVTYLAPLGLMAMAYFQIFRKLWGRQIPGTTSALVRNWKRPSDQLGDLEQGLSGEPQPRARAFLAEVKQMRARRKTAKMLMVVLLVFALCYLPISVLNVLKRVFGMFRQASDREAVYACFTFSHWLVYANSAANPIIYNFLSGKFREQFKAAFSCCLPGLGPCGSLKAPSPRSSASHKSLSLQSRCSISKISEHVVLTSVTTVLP
CHO parental Ca = ATP-evoked calcium signal inhibitors, parental CHO, primary screen, counter-screen for OX1R antagonist project, cell-based, fluorescence, Fluo-8 calcium dye; parental CHO-K1, ATP-induced calcium, Fluo-8 fluorescence; hit rate 0.63% among 330,000; inhibition, % at 5.6 µM;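 active means inhibition above that plate's mean sample inhibition plus 3 SD, cut at about 26% in these data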
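Test system: untransfected parental CHO cell line. Compound: one dose, 5.6 µM nominal. Detection: intracellular calcium via Fluo-8 no-wash fluorescent dye. Measure: % inhibition. Benchmarks: ATP-challenged DMSO wells low, unchallenged DMSO wells high.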
GPR7 antagonist = GPR7 receptor antagonists, primary screen, cell-based, fluorescence, single concentration; GPR7-expressing cells, fluorescence antagonist assay; inhibition, % at 4.4 µM; hit rate 1.1% among 290,000; AID 1861, 2009; in the data active means inhibition above about 16%, passing the limit was not always enough;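 further: cells stimulated with the agonist NPW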
TAAR1 antag = human TAAR1 antagonists, primary screen, Fluo-8 calcium fluorescence, CHO RD-HGA16 cells | Trace amine-associated receptor 1 (Homo sapiens), Q96RJ0 | antagonist | inhibition, % at 3 µM | hit rate 1.5% among 360,000 | AID 624466, 2012;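 active means inhibition above a per-plate cutoff, the mean inhibition of test compounds on that plate plus 3 SD, cut at about 49% in these data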
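System: CHO RD-HGA16 cells bearing hTAAR1. Reagent: EC80 β-phenethylamine stimulus. Schedule: seeding 17-24 h prior, 75-min 37 °C, 30-min RT dye loading. Signal: Fluo-8 intracellular calcium dye fluorescence, real-time kinetic reads. Read-out: % inhibition from peak post-agonist over basal fluorescence ratio. Benchmarks: vehicle wells and EC80 agonist wells. Replicates: n of 1.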
OX1R antag-2 = antagonists of human orexin 1 receptor (OX1R); Orexin/Hypocretin receptor type 1 (Homo sapiens), O43613; OX1R-expressing cells, FRET antagonist read-out; hit rate 1.8% among 330,000; AID 485270, 2010; inhibition, % at 6.6 µM; in the data active means inhibition mostly above about 38%, no sharp cut-off; inactive means mostly below about 40%
OX1R Fluo8 conf = OX1R (HCRTR1) antagonists, confirmation, fluorescence, CHO/OX1R cells, Fluo-8 calcium, orexin A; orexin A calcium Fluo-8 fluorescence; AID 492963, 2010; shares compounds with OX1R antag-1; inhibition, % at 5 µM; hit rate 38% among 1,100; in the data active means inhibition above about 29%
CHO Ca counter = ATP-evoked calcium inhibition in parental CHO, counter-screen for OX1R antagonist project, cell-based, fluorescence, CHO-K1, triplicate; shares compounds with OX1R antag-1; ATP-induced calcium, Fluo-8 fluorescence; inhibition, % at 5.6 µM; hit rate 9.3% among 1,100;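 active means inhibition above a per-plate limit, the mean inhibition of that plate's test compounds plus 3 SD, cut at about 25% in these data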
Large screens that a line does not name were inactive (follow-up assays come after a bar, where shown).

CCOC(=O)c1c(NC(C)=O)sc2c(OCC(O)CNC(C)(C)C)c(Br)ccc12 (configuration not stated)	none
Cc1c(Cl)cccc1NC(=S)NC1CCCC1	none
COC(=O)c1ccc2c(c1C(=O)OC)CN(S(=O)(=O)C(C)(C)C)[C@H]2CCO	none (no result: OX1R antag-1, CHO parental Ca, GPR7 antagonist, OX1R antag-2)
CC(=O)N1c2ccc(S(=O)(=O)N3CCCC(C(=O)N4CCCCC4)C3)cc2CC1C (configuration not stated)	none
O=C(COC(=O)c1cccc(S(=O)(=O)N2CCOCC2)c1)Nc1nc(-c2ccccc2Cl)cs1	none | OX1R Fluo8 conf 36 | CHO Ca counter 26
COc1ccccc1NC(=O)c1ccc(NC(=O)c2ccco2)cc1	none
COc1ccc(NS(=O)(=O)c2cccc(NC(=O)COc3ccccc3[N+](=O)[O-])c2)cc1	OX1R antag-1 51 (no result: GPR7 antagonist) | OX1R Fluo8 conf inactive | CHO Ca counter inactive
C=CCN1[C@H](C)[C@H](c2ccccc2)Oc2cc(Br)ccc2S1(=O)=O	none (no result: OX1R antag-1, CHO parental Ca, GPR7 antagonist, OX1R antag-2)
O=C(CCNC(=O)c1ccco1)Nc1ccc(OC(F)F)c(Cl)c1	none
CCCCOC(=O)c1ccc(NC(=O)c2cc(Cl)ccc2OC)cc1	none | OX1R Fluo8 conf 29.2 | CHO Ca counter inactive
O=C(COC(=O)C12CC3CC(CC(Br)(C3)C1)C2)Nc1cccc(S(=O)(=O)N2CCOCC2)c1	OX1R antag-1 47 (no result: GPR7 antagonist) | OX1R Fluo8 conf 32 | CHO Ca counter inactive
CCOC(=O)N1CCC(NC(=O)CCC(=O)N2CCOc3ccc(C)cc32)CC1	none
COc1ccc(S(=O)(=O)Nc2ccc(S(=O)(=O)N3CCCCC3)cc2)cc1	none | OX1R Fluo8 conf inactive | CHO Ca counter inactive
COc1ccc(CNC(=O)COC(=O)[C@H](Cc2c[nH]c3ccccc23)NC(=O)c2cccs2)cc1	OX1R antag-1 48.8 | OX1R Fluo8 conf 59.6 | CHO Ca counter inactive
COc1ccc(C)cc1NC(=O)COC(=O)c1c(-c2ccccc2)noc1C	none (no result: OX1R antag-1, CHO parental Ca, GPR7 antagonist, OX1R antag-2)
Cc1noc(C)c1C(=O)OCC(=O)c1cc(C)n(Cc2ccccc2Cl)c1C	OX1R antag-1 49.4 | OX1R Fluo8 conf inactive | CHO Ca counter inactive
CCCc1ccc(C2C3=C(CC(C)(C)CC3=O)NC3=C2C(=O)c2ccccc23)cc1 (configuration not stated)	OX1R antag-1 66 | OX1R Fluo8 conf inactive | CHO Ca counter inactive
C[C@@H]1CN([C@@H](C)CO)C(=O)CCCn2cc(nn2)CO[C@H]1CN(C)C(=O)NC1CCCCC1	none (no result: OX1R antag-1, CHO parental Ca, GPR7 antagonist, OX1R antag-2)
CC(=O)Oc1ccc(N2C(=O)c3cccc4c([N+](=O)[O-])ccc(c34)C2=O)cc1	OX1R antag-1 44 | OX1R Fluo8 conf 35 | CHO Ca counter 29
NC(=O)NN=C1CCC(O)CC1CC(=O)O (configuration not stated)	none (no result: OX1R antag-1, CHO parental Ca, GPR7 antagonist, OX1R antag-2)
O=Nc1c(O)n(Cc2ccc(Cl)cc2)c2ccccc12	none
COCCN(C(=O)COC(=O)CCSc1ccc(F)cc1)c1c(N)n(Cc2ccccc2)c(=O)[nH]c1=O	none (no result: GPR7 antagonist)
COc1ccc(COC(=O)c2cccc(S(=O)(=O)N3CCN(C(C)=O)CC3)c2)cc1	none (no result: GPR7 antagonist) | OX1R Fluo8 conf inactive | CHO Ca counter inactive
COc1ccc(NC(=S)Nc2nc(CC(=O)Nc3ccccc3OC)cs2)cc1	none
Cc1cc(C)nc(SCC(=O)Nc2ccc(N3CCOCC3)c(Cl)c2)n1	none | OX1R Fluo8 conf inactive | CHO Ca counter 31
Cc1[nH]c(=O)[nH]c(=O)c1S(=O)(=O)N1CCCC(C(=O)NCCc2ccccc2)C1 (configuration not stated)	none
Cc1cc(C)cc(N(CC(=O)Nc2ccc(-c3nc4ccc(C)cc4s3)cc2)S(C)(=O)=O)c1	OX1R antag-1 37 | OX1R Fluo8 conf inactive | CHO Ca counter inactive
